Reference: ChEMBL document CHEMBL5674880 (PLoS One, 2018)

Tests used:
[1] = biological target: Histone-lysine N-methyltransferase SMYD3 (Homo sapiens, UniProt Q9H7B4); test: Inhibition of SMYD3 (unknown origin)
A549 = test: Antiproliferative activity against human A549 cells expressing KRAS G12S mutant; format: functional, cell-based
Method in brief: (§1)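 Proliferation of human lung cancer cell lines (NSCLC and others) with KRAS mutant or wild-type status. Compound was tested at concentrations up to 25 µM.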

NCI-H441 = test: Antiproliferative activity against human NCI-H441 cells expressing KRAS G12V mutant; format: functional, cell-based; method in brief: as §1
HLE = test: Antiproliferative activity against human HLE cells in 2D growth culture; format: functional, cell-based
Method in brief: (§2)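 2D monolayer proliferation screen across the 240-line Eurofins Oncopanel of human cancer cell lines (mycoplasma-negative, STR-verified). Compound was titrated to a highest tested concentration of 25 μM. Values are the mean of three replicates.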

DK-MG = test: Antiproliferative activity against human DK-MG cells in 2D growth culture; format: functional, cell-based; method in brief: as §2
EM-2 = test: Antiproliferative activity against human EM-2 cells in 2D growth culture; format: functional, cell-based; method in brief: as §2
HT = test: Antiproliferative activity against human HT cells in 2D growth culture; format: functional, cell-based; method in brief: as §2
NCI-H2081 = test: Antiproliferative activity against human NCI-H2081 cells expressing wild-type KRAS; format: functional, cell-based; method in brief: as §1
NCI-H2122 = test: Antiproliferative activity against human NCI-H2122 cells expressing KRAS G12C mutant; format: functional, cell-based; method in brief: as §1
DB = test: Antiproliferative activity against human DB cells in 2D growth culture; format: functional, cell-based; method in brief: as §2
MX1 = test: Antiproliferative activity against human MX1 cells in 2D growth culture; format: functional, cell-based; method in brief: as §2
ES-2 [2] = test: Antiproliferative activity against human ES-2 cells in 2D growth culture; format: functional, cell-based; method in brief: as §2
PC-3 [3] = test: Antiproliferative activity against human PC-3 cells in 2D growth culture; format: functional, cell-based; method in brief: as §2
COR-L105 = test: Antiproliferative activity against human COR-L105 cells expressing wild-type KRAS; format: functional, cell-based; method in brief: as §1
SH-4 [4] = test: Antiproliferative activity against human SH-4 cells in 3D growth culture; format: functional, cell-based
Method in brief: (§3)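 3D growth in matrigel, within a 140-cell-line panel of the Eurofins Oncopanel (mycoplasma negative, STR verified). Compound dosed across a concentration series with a top concentration of 25 μM. Each value is the mean of three replicates.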

[5] = Antiproliferative activity against human SK-N-BE(2)-C cells in 2D growth culture; format: functional, cell-based
Method in brief: (§4)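 2D monolayer culture in the Eurofins Oncopanel of 240 cancer cell lines (mycoplasma negative, STR verified). Compound dosed across a concentration series with a top concentration of 25 μM. Each value is the mean of three replicates.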

HT-3 [6] = test: Antiproliferative activity against human HT-3 cells in 2D growth culture; format: functional, cell-based; method in brief: as §2
HepG2 = test: Antiproliferative activity against human HepG2 cells; format: functional, cell-based
RD [7] = test: Antiproliferative activity against human RD cells in 3D growth culture; format: functional, cell-based
Method in brief: (§5)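 3D proliferation in the Eurofins Oncopanel, with a panel of 140 human cancer cell lines grown in Matrigel. The highest concentration tested was 25 μM. Each value is the mean of three replicates.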

DMS-53 = test: Antiproliferative activity against human DMS-53 expressing wild-type KRAS; format: functional, cell-based; method in brief: as §1
5637 [8] = test: Antiproliferative activity against human 5637 cells in 3D growth culture; format: functional, cell-based; method in brief: as §5
[9] = Antiproliferative activity against human BC1 cells in 2D growth culture; format: functional, cell-based; method in brief: as §2
SH-4 [10] = test: Antiproliferative activity against human SH-4 cells in 2D growth culture; format: functional, cell-based; method in brief: as §4
HT-3 [11] = test: Antiproliferative activity against human HT-3 cells in 3D growth culture; format: functional, cell-based; method in brief: as §5
JAR [12] = test: Antiproliferative activity against human JAR cells in 3D growth culture; format: functional, cell-based; method in brief: as §5
[13] = Antiproliferative activity against human HLF cells in 2D growth culture; format: functional, cell-based; method in brief: as §2
[14] = Antiproliferative activity against human MT-3 cells in 2D growth culture; format: functional, cell-based; method in brief: as §2
RD [15] = test: Antiproliferative activity against human RD cells in 2D growth culture; format: functional, cell-based; method in brief: as §2
[16] = Antiproliferative activity against human A7 cells in 2D growth culture; format: functional, cell-based; method in brief: as §2
J82 [17] = test: Antiproliferative activity against human J82 cells in 2D growth culture; format: functional, cell-based; method in brief: as §2
KLE = test: Antiproliferative activity against human KLE cells in 2D growth culture; format: functional, cell-based; method in brief: as §2
C32 [18] = test: Antiproliferative activity against human C32 cells in 3D growth culture; format: functional, cell-based; method in brief: as §5
EB-3 = test: Antiproliferative activity against human EB-3 cells in 2D growth culture; format: functional, cell-based; method in brief: as §2
T-24 = test: Antiproliferative activity against human T24 cells in 2D growth culture; format: functional, cell-based; method in brief: as §4
[19] = Antiproliferative activity against human C4-1 cells in 3D growth culture; format: functional, cell-based; method in brief: as §5
SW1573 = test: Antiproliferative activity against human SW1573 cells expressing KRAS G12C mutant; format: functional, cell-based
PC-3 [20] = test: Antiproliferative activity against human PC-3 cells in 3D growth culture; format: functional, cell-based; method in brief: as §5
COR-L88 = test: Antiproliferative activity against human COR-L88 cells expressing wild-type KRAS; format: functional, cell-based; method in brief: as §1
Hs 766 [21] = test: Antiproliferative activity against human Hs766T cells in 3D growth culture; format: functional, cell-based; method in brief: as §5
NCI-H2029 = test: Antiproliferative activity against human NCI-H2029 cells expressing wild-type KRAS; format: functional, cell-based; method in brief: as §1
SHP77 = test: Antiproliferative activity against human SHP77 cells expressing KRAS G12V mutant; format: functional, cell-based
ES-2 [22] = test: Antiproliferative activity against human ES2 cells in 3D growth culture; format: functional, cell-based; method in brief: as §5
DMS-153 = test: Antiproliferative activity against human DMS-153 cells expressing wild-type KRAS; format: functional, cell-based; method in brief: as §1
Y79 [23] = test: Antiproliferative activity against human Y79 cells in 3D growth culture; format: functional, cell-based; method in brief: as §3
C32 [24] = test: Antiproliferative activity against human C32 cells in 2D growth culture; format: functional, cell-based; method in brief: as §2
U-266 = test: Antiproliferative activity against human U266B1 cells in 2D growth culture; format: functional, cell-based; method in brief: as §4
AGS = test: Antiproliferative activity against human AGS cells in 2D growth culture; format: functional, cell-based; method in brief: as §2
SR = test: Antiproliferative activity against human SR cells in 2D growth culture; format: functional, cell-based; method in brief: as §4
[25] = Antiproliferative activity against human SK-N-BE(2)-C cells in 3D growth culture; format: functional, cell-based; method in brief: as §3
Hs 766 [26] = test: Antiproliferative activity against human Hs 766T cells in 2D growth culture; format: functional, cell-based; method in brief: as §2
NCI-H23 = test: Antiproliferative activity against human NCI-H23 cells expressing KRAS G12C mutant; format: functional, cell-based; method in brief: as §1
5637 [27] = test: Antiproliferative activity against human 5637 cells in 2D growth culture; format: functional, cell-based; method in brief: as §2
HOS = test: Antiproliferative activity against human HOS cells in 2D growth culture; format: functional, cell-based; method in brief: as §2
[28] = Antiproliferative activity against human MT-3 cells in 3D growth culture; format: functional, cell-based; method in brief: as §5
RKO [29] = test: Antiproliferative activity against human RKO cells in 2D growth culture; format: functional, cell-based; method in brief: as §2
RKO [30] = test: Antiproliferative activity against human RKO cells in 3D growth culture; format: functional, cell-based; method in brief: as §3
DOHH-2 = test: Antiproliferative activity against human DOHH-2 cells in 2D growth culture; format: functional, cell-based; method in brief: as §2
Y79 [31] = test: Antiproliferative activity against human Y79 cells in 2D growth culture; format: functional, cell-based; method in brief: as §4
[32] = Antiproliferative activity against human C4-1 cells in 2D growth culture; format: functional, cell-based; method in brief: as §2
JAR [33] = test: Antiproliferative activity against human JAR cells in 2D growth culture; format: functional, cell-based; method in brief: as §2
J82 [34] = test: Antiproliferative activity against human J82 cells in 3D growth culture; format: functional, cell-based; method in brief: as §5
SK-LU-1 = test: Antiproliferative activity against human SK-LU-1 cells expressing KRAS G12D mutant; format: functional, cell-based
[35] = Antiproliferative activity against human HLF cells in 3D growth culture; format: functional, cell-based; method in brief: as §5
H4 = test: Antiproliferative activity against human H4 cells in 2D growth culture; format: functional, cell-based; method in brief: as §2

Histone-lysine N-methyltransferase SMYD3, sequence (Q9H7B4 whole entry): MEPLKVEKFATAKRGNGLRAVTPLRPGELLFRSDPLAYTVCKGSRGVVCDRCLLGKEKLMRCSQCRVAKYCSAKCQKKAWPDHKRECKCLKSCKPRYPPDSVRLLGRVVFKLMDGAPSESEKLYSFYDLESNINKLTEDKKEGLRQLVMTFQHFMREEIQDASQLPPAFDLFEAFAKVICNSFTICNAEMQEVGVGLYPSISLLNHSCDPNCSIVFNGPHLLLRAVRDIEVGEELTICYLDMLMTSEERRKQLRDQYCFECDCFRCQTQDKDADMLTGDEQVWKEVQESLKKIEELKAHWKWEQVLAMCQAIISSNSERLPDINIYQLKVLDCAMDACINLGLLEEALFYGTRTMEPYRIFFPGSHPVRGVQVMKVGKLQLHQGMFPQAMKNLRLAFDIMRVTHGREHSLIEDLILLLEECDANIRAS

Compound: O=C1Cc2cc(C(=O)N[C@H]3C[C@H]4CC[C@@H](C3)N4S(=O)(=O)CC3CCN(CCCC(F)(F)F)CC3)c(Cl)cc2N1
- IC50 [1]: 0.005 µM

Compound: N[C@H]1CC[C@H](S(=O)(=O)N2[C@@H]3CC[C@H]2C[C@@H](NC(=O)c2cc(C4CC4)on2)C3)CC1
- IC50 (A549): > 20 µM
- IC50 (NCI-H441): > 20 µM
- IC50 (HLE): > 25 µM
- IC50 (DK-MG): > 25 µM
- IC50 (EM-2): > 25 µM
- IC50 (HT): > 25 µM
- IC50 (NCI-H2081): > 20 µM
- IC50 (NCI-H2122): > 20 µM
- IC50 (DB): > 25 µM
- IC50 (MX1): > 25 µM
- IC50 (ES-2 [2]): > 25 µM
- IC50 (PC-3 [3]): > 25 µM
- IC50 (COR-L105): > 20 µM
- IC50 (SH-4 [4]): > 25 µM
- IC50 [5]: > 25 µM
- IC50 (HT-3 [6]): > 25 µM
- IC50 (HepG2): > 40 µM
- IC50 (RD [7]): > 25 µM
- IC50 (DMS-53): > 20 µM
- IC50 5637 [8]: > 25 µM
- IC50 [9]: > 25 µM
- IC50 (SH-4 [10]): > 25 µM
- IC50 (HT-3 [11]): > 25 µM
- IC50 (JAR [12]): > 25 µM
- IC50 [13]: > 25 µM
- IC50 [14]: > 25 µM
- IC50 (RD [15]): > 25 µM
- IC50 [16]: > 25 µM
- IC50 (J82 [17]): > 25 µM
- IC50 (KLE): > 25 µM
- IC50 (C32 [18]): > 25 µM
- IC50 (EB-3): > 25 µM
- IC50 (T-24): > 25 µM
- IC50 [19]: > 25 µM
- IC50 (SW1573): > 20 µM
- IC50 (PC-3 [20]): > 25 µM
- IC50 (COR-L88): > 20 µM
- IC50 (Hs 766 [21]): > 25 µM
- IC50 (NCI-H2029): > 20 µM
- IC50 (SHP77): > 20 µM
- IC50 (ES-2 [22]): > 25 µM
- IC50 (DMS-153): > 20 µM
- IC50 (Y79 [23]): > 25 µM
- IC50 (C32 [24]): > 25 µM
- IC50 (U-266): > 25 µM
- IC50 (AGS): > 25 µM
- IC50 (SR): > 25 µM
- IC50 [25]: > 25 µM
- IC50 (Hs 766 [26]): > 25 µM
- IC50 (NCI-H23): > 20 µM
- IC50 5637 [27]: > 25 µM
- IC50 (HOS): > 25 µM
- IC50 [28]: > 25 µM
- IC50 (RKO [29]): > 25 µM
- IC50 (RKO [30]): > 25 µM
- IC50 (DOHH-2): > 25 µM
- IC50 (Y79 [31]): > 25 µM
- IC50 [32]: > 25 µM
- IC50 (JAR [33]): > 25 µM
- IC50 (J82 [34]): > 25 µM
- IC50 (SK-LU-1): > 20 µM
- IC50 [35]: > 25 µM
- IC50 (H4): > 25 µM
